Assay outcomes from PubChem BioAssay.
The full list was thinned out, with hits kept by preference.
RORa inhibitor: RORA (human) inhibition; CHO-K1 Gal4-RORA LBD luciferase reporter, luminescence; inhibition, % at 10 µM; hit rate 0.43% among 65,000; AID 561;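 active = inhibition above the mean of all tested compounds plus 3 SD, cut at about 52% in these data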
Target sequence (P35398 whole entry, looked up, the tested form may be a part): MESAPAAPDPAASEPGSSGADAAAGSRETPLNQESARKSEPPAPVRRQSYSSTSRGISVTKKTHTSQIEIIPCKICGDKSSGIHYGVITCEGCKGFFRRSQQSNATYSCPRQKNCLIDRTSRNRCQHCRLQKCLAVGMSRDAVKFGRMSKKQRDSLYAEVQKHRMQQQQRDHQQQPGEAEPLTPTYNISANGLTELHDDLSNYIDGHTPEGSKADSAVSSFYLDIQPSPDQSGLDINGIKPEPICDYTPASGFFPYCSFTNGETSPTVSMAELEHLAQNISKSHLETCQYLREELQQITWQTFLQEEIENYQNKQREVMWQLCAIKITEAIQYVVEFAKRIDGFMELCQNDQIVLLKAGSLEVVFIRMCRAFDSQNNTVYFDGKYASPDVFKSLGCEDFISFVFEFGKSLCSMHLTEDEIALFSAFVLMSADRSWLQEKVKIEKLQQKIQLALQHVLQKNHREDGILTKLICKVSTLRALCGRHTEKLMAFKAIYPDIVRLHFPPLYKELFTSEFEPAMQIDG
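Test system: CHO-K1 cells with Gal4-hRORA LBD fusion and pG5-luc reporter / Compound: single concentration per compound, 10 µM final / Schedule: 20 h compound treatment, 37 °C / Signal: luminescence from basal luciferase reporter expression / Read-out: % inhibition / Control set: mock-transfected cells as 100%, +RORA DMSO cells as 0% / Replicates: tested once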
Of the large screens only hits and unclear results are named; the others gave an inactive call.

CS(=O)c1nc(-c2ccc(Br)cc2)cc(-c2ccccc2)c1C#N (stereo unspecified)	RORa inhibitor 58
Cc1noc(/C=C/N(C)C)c1S(=O)(=O)N1CCc2ccccc21	none
CCc1ccc(S(=O)(=O)NCc2csc(C)n2)s1	none
O=C(O)c1cccc(COc2ccc(CO)cc2Cl)c1	RORa inhibitor 93.8
COCCNC(=O)c1cc(-c2ccccc2OC)on1	none
CCN(CC)c1ccc2cc(NC(=O)CCC(=O)O)c(=O)oc2c1	RORa inhibitor 66
Cc1ccc(Nc2cc(C)nn2-c2nc(C)cc(=O)[nH]2)cc1	RORa inhibitor 88
CC(=O)c1c(C)[nH]c(C(=O)OCCCCN2C(=O)c3ccccc3C2=O)c1C	RORa inhibitor 78
CC(=O)c1cccc(-n2nnnc2SCC(=O)Nc2ccccc2N2CCCCC2)c1	none
O=C(NCc1ccc2c(c1)OCO2)C1CC(=O)N(c2ccc(O)cc2)C1 (stereo unspecified)	none
Cc1cc(NC(=O)CCCOc2ccc(Cl)cc2Cl)no1	none
Cc1ccc(S(=O)(=O)N(C)Cc2ccc(-c3nnc4n3CCC4)cc2)cc1	none
CCS(=O)(=O)N1CCCC(c2nc(-c3cccc(OC)c3)no2)C1 (stereo unspecified)	none
Cc1ccc(-c2nnc(CSc3nncn3N)o2)cc1	none
Nc1cc(C2CCCC2)nn1-c1ccccc1	none
CN(C)CCOC(=O)C1(c2ccccc2)CCOCC1	none
O=C(/C=C\Nc1ccccn1)c1ccc(Cl)cc1	RORa inhibitor 64
CCOCC(=O)Nc1nnc(C2CCCCC2)s1	none
COc1ccc(CCNc2nnc(Sc3nnnn3-c3ccccc3)s2)cc1OC	RORa inhibitor 69
O=C(O)c1cccc(S(=O)(=O)N2CCOCC2)c1	none
O=C(CSc1nc2sc3c(c2c(=O)[nH]1)CCCC3)NCCO	none
CCOC(=O)c1c(C)c(C(=O)NCc2ccc3c(c2)OCO3)c(C)n1C	none
CC(C)NCC(O)Cn1c2c(c3ccccc31)CCc1c-2cnn1-c1ccccc1 (stereo unspecified)	RORa inhibitor 68
COC(=O)c1cc(COc2ccc3oc(C)c(C(=O)OC)c3c2)c(C)o1	none
COc1ccc(NS(=O)(=O)c2cc(C(=O)O)ccc2C)cc1	none
OC(CCN1CCOCC1)(c1ccc(Cl)cc1)C1CCCCC1 (stereo unspecified)	none
CCOC(=O)NC(Nc1nc2ccccc2s1)(C(=O)OCC)C(F)(F)F (stereo unspecified)	none
Nc1nc(-c2ccccc2)cc(-c2ccccc2O)n1	none
COc1cc(NC(=O)Cn2c(-c3cncs3)nc3ccccc32)cc(OC)c1OC	none
Cc1nnc(SCC(=O)NCCc2ccccc2)[nH]c1=O	none
CCOc1ccc(OCc2ccc(C(=O)OCc3ccccn3)o2)cc1	RORa inhibitor 58
O=C(NC1CCN(Cc2ccccc2)CC1)C1CCCN(S(=O)(=O)c2cccc3nonc23)C1 (stereo unspecified)	none
CN(C)CCN1C(=O)C(=O)/C(=C(/O)c2ccc(F)cc2)C1c1ccccc1 (stereo unspecified)	none
COC(=O)[C@@H](NC(=O)NCc1ccco1)C(C)C	none
CC(C)c1ccc(C(=O)CSc2ncn[nH]2)cc1	none
CC(=O)CC(C)=NCCN=C(C)CC(C)=O	none
CCCCOC(=O)c1[nH]c2c(c1C)C(=O)CC(c1cc(OC)c(OC)c(OC)c1)C2 (stereo unspecified)	RORa inhibitor 63.6
c1ccc2c(c1)ncn2CCC1CCCCC1	none
C=CS(=O)(=O)c1ccc(Oc2ccc(S(=O)(=O)C=C)cc2)cc1	RORa inhibitor 94
C=CCn1c(C#N)c(N)sc1=N	none
C=CCC1CCCCC12NC(=O)NC2=O (stereo unspecified)	none
COc1cccc(C2=N/C(=C\N(C)C)C(=O)O2)c1	none
CCOc1ccc(C(=O)Nc2ccc(Cl)cn2)cc1Cl	none
Cc1c(NC(=O)CCC(=O)N2CCCCC2)c(=O)n(-c2ccccc2)n1C	none
O=C1C(=O)N(CCCn2ccnc2)C(c2cccnc2)/C1=C(/O)c1ccccc1 (stereo unspecified)	none
O=C(Nc1ncnc2sc3c(c12)CCC3)c1ccco1	none
CCOC(=O)c1sc2nc(NC(=O)c3cccs3)sc2c1C	none
Cc1ccc(-n2ncc(-c3nnc(SCC(=O)NC4CCCC4)o3)c2N)cc1C	none
Cn1c(=O)[nH]c(=O)c2c1nc(Sc1nc3ccccc3s1)n2Cc1ccccc1	none
CC(C)Oc1ccccc1-c1nc(SCC(=O)O)n[nH]1	none
CCOc1cccc(-c2nnc3sc(COc4ccc(Cl)cc4)nn23)c1	none
NC(=O)CC12CC3CC(C1)CC(CC(N)=O)(C3)C2	none
O=C(OCCCN1CCCC1)C1(c2ccccc2)CCCC1	none
c1ccc(-c2noc(-c3ccc4ccccc4c3)n2)nc1	RORa inhibitor 92
CC(=O)Nc1c(C(=O)N2CCN(c3ncccn3)CC2)cnn1-c1ccccc1Cl	none
Cc1ccccc1-n1c(=O)cc(N2CCN(C(=O)c3ccco3)CC2)[nH]c1=O	none
CCn1c2ccccc2c2cc(NC(=O)CSc3nnnn3-c3ccccc3)ccc21	RORa inhibitor 63
N#Cc1c(NC(=O)CSc2ncn[nH]2)sc2c1CCCCC2	RORa inhibitor 88
COc1cccc(-c2nc(-c3ccccc3)no2)c1	none
COc1ccccc1N1CCN(c2cc(=O)n(-c3ccccc3Cl)c(=O)[nH]2)CC1	none
COc1ccccc1C(=O)Nc1ccccn1	none
COc1ccc(Cc2nc(-c3cccs3)no2)cc1OC	none
O=C(CSc1nnc(-c2ccccc2Cl)o1)N1CCCCC1	none
O=c1cnc2ccccc2n1CC1CCCCC1	none
CCOC(=O)c1c(N)sc2c1CCC1C(=O)N(C3CCCCC3)C(=O)C21 (stereo unspecified)	none
Cc1cccc(NC(=O)c2cnc3n(c2=O)CCS3)c1	none
COc1ccc(CCNS(=O)(=O)c2cn(C)c(=O)n(C)c2=O)cc1OC	none
CN1CCN(c2cc(=O)n(C3CCCCC3)c(=O)[nH]2)CC1	none
COc1cccc(OC)c1-c1nn2c(-c3ccccc3Cl)nnc2s1	none
COc1ccc(Cl)cc1NC(=O)c1cnc2n(c1=O)CCS2	none
c1ccc2c(c1)Cc1cc(CN3CCOCC3)ccc1-2	none
c1ccc(-c2noc(-c3ccc4c(c3)OCO4)n2)nc1	RORa inhibitor 78
COc1ccc(CCNC(=O)C2CCCN(S(C)(=O)=O)C2)cc1OC (stereo unspecified)	none
Cc1ccc2[nH]c(-c3cccc(N)c3)cc2c1	none
COc1ccc2cc(C3(C)NC(=O)N(CC(=O)NCc4ccco4)C3=O)ccc2c1 (stereo unspecified)	none
CCOc1ccc(NC(=O)c2ccccc2OC)cc1	none
Cc1cc(C)n(Cc2ccc(C(=O)NCCC3=CCCCC3)o2)n1	none
Cc1ccc(-c2cc3nc(C)cc(NCc4ccco4)n3n2)cc1	none
Nc1nc2ccc(Oc3ccccc3)cc2s1	none
CCN(CC)S(=O)(=O)c1cccc(-c2nnc(SC(C)C#N)n2Cc2ccccc2)c1 (stereo unspecified)	none
CCC(C)NC(=O)C1CCCN(C(=O)Nc2ccc(F)cc2)C1 (stereo unspecified)	none
Cc1oc2cc3c(C(=O)OCCN(C)C)c(C)oc3cc2c1C(=O)OCCN(C)C	RORa inhibitor 82
Cc1cccc(C(=O)NC2CCN(CC(=O)N3CCOCC3)CC2)c1	none
Nc1ccc(-c2nc3c(Cl)cc(N)cc3[nH]2)cc1	RORa inhibitor 78.7
COc1ccc(CN2C(=O)CCC2(C)C(=O)NC2CCCCCC2)cc1 (stereo unspecified)	none
CCOc1ccc2oc(-c3ccccc3)c(C(=O)O)c2c1	none
O=C(CSc1nnnn1-c1ccccc1)NC(=O)Nc1ccc2c(c1)OCCO2	none
Cn1c(SCc2ccccc2Cl)nnc1-c1cnccn1	none
O=C(Nc1ccc(Cl)cn1)c1cccc(F)c1	none
